# Published values gathered from unrelated publications.
# Protocols differ between the studies behind these lines. pIC50: −log10 of the molar value.
# Target: Cholinesterase (BCHE, Homo sapiens, UniProt P06276)
# Effect on: enzyme activity
# Mode: inhibitor
Compound,test,pIC50
Cn1cc(-c2cc(C(=O)NN=Cc3ccccc3)no2)c2ccccc21,,< 4.00
COc1ccc(S(=O)(=O)Oc2ccc3ccccc3c2C=NNC(=O)c2ccc(F)cc2)cc1,Ellman,6.87
Cn1cc(-c2cc(C(=O)NN=Cc3ccccc3Cl)no2)c2ccccc21,,< 4.00
C#CCN(C)CCCOc1cccc(CN(C)c2c3c(nc4ccccc24)CCCC3)c1,Ellman,6.39
CSc1ccc(C=NNC(=O)c2cc(-c3cn(C)c4ccccc34)on2)cc1,,< 4.00
O=[N+]([O-])c1c[nH]c(-c2n[nH]c(=S)n2/N=C/c2ccc(Oc3ccccc3)cc2)c1,Ellman,4.68
C#CCN(C)CCCCCCCOc1cccc(CN(C)c2c3c(nc4ccccc24)CCCC3)c1,Ellman,6.51
O=[N+]([O-])c1c[nH]c(-c2n[nH]c(=S)n2/N=C/c2ccc(Br)c(Cl)c2)c1,Ellman,4.64
C#CCN(C)CCCCCCOCc1ccc(CN(C)c2c3c(nc4ccc(C)cc24)CCCC3)cc1,Ellman,5.90
O=[N+]([O-])c1c[nH]c(-c2n[nH]c(=S)n2/N=C/c2ccc(F)c([N+](=O)[O-])c2)c1,Ellman,4.79
C#CCN(C)CCCCCOCc1ccc(CN(C)c2c3c(nc4ccccc24)CCCC3)cc1,Ellman,6.21
Cn1cc(-c2cc(C(=O)NN=Cc3cccc(Br)c3)no2)c2ccccc21,,< 4.00
C#CCN(C)CCCCOc1cccc(CN(C)c2c3c(nc4ccccc24)CCCC3)c1,Ellman,6.43
COc1ccc(S(=O)(=O)Oc2ccc(C=NNC(=O)c3ccc(F)cc3)cc2)cc1,Ellman,7.08
O=[N+]([O-])c1c[nH]c(-c2n[nH]c(=S)n2/N=C/c2cc(O)cc(F)c2)c1,Ellman,5.02
COc1ccc(S(=O)(=O)Oc2cccc(C=NNC(=O)c3ccc(F)cc3)c2)cc1,Ellman,6.95
C#CCN(C)CCCCCOc1cccc(CN(C)c2c3c(nc4ccccc24)CCCC3)c1,Ellman,6.48
O=[N+]([O-])c1c[nH]c(-c2n[nH]c(=S)n2/N=C/c2ccc(F)c(O)c2)c1,Ellman,5.01
COc1ccc(OC)c(C=NNC(=O)c2cc(-c3cn(C)c4ccccc34)on2)c1,,< 4.00
O=[N+]([O-])c1c[nH]c(-c2n[nH]c(=S)n2/N=C/c2ccc(F)cc2)c1,Ellman,5.04
CCN(CC)c1ccc(C=NNC(=O)c2ccc(F)cc2)c(OS(=O)(=O)c2ccc(OC)cc2)c1,Ellman,7.01
O=[N+]([O-])c1c[nH]c(-c2n[nH]c(=S)n2/N=C/c2cc(Cl)cc(Cl)c2)c1,Ellman,4.84
C#CCN(C)CCCCOCc1ccc(CN(C)c2c3c(nc4ccc(C)cc24)CCCC3)cc1,Ellman,5.75
